Bioassay records: PubChem, several laboratories
Shown are actives, neighbours in structure and some others; about 12% of the full set was active somewhere.
MT stabilizer: microtubule stabilization, imaging screen; HeLa tubulin immunostaining HCS, 24 h; share of cells brighter than vehicle mean+2SD; % tubulin-high responders, % at 10 µM; 200,000 compounds, 0.83% hits; AID 2205;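 active means plate Z-score above 3 for both tubulin-high and condensed-nucleus cell shares, with cell loss under 80%, at 10 µM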;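 further: anti alpha tubulin signal scored within the nucleus-defined area of each cell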
bCat nuc transl: alters nuclear translocation of beta-catenin in HeLa cells | immunofluorescence imaging | nuclear translocation activity, % at 5 µM | 190,000 compounds, 0.3% hits | AID 1665;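 active means nuclear translocation activity above 50% at 5 µM, with a well cell count of 50 or more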;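 further: per-cell ratio of nuclear to cytoplasmic median beta-catenin stain intensity; plate controls were DMSO negative control for no effect and GSK-3 inhibitor IX positive control for full effect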
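Test system: human HeLa cell line; Doses: 5 µM primary, 0.02–20 µM confirmation; Incubation: 24 h compound exposure, 37°C; Detection: beta-catenin immunofluorescence imaging with DAPI; Read-out: beta-catenin nuclear/cytoplasmic ratio, % activation.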
CHOP inhibitor: inhibitors of CHOP induction in ER stress response | CHO-K1 CHOP-promoter luciferase, tunicamycin-induced, 15-18 h | inhibition, % at 10 µM | 220,000 compounds, 3.8% hits | AID 2732;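 active means compounds that reduced the stress-induced luciferase reporter signal by more than about 70% of percent inhibition, limit read from the data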;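 further: 0% = tunicamycin plus vehicle and 100% = wells without tunicamycin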
Lmaj promast: inhibitors of Leishmania major promastigote growth; inhibition, % at 10 µM; Leishmania major promastigotes, resazurin fluorescence viability; 200,000 compounds, 9% hits; in the data active means inhibition above about 50%;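 further: promastigotes grown with compound for 44 hours at 28 °C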
Autophagy HCS: autophagy modulation, high-content screen. AID 463193. MEF GFP-LC3 puncta imaging; test concentration mostly 10 µM. 190,000 compounds, 0.98% hits. calls only at 10 µM (by protocol);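 active means percentage of spot-positive cells more than 3 SD above its plate mean, without a fluorescence outlier flag or 80% toxicity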;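 further: spot-positive cell cutoff set from DMSO-treated cells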
Dynein cargo inh: blocks dynein driven cargo transport along microtubules | 220,000 compounds, 0.47% hits | z-score, hits read low | AID 1381 | 3617.4 mouse cells, GR-EGFP nuclear translocation imaging; test concentration mostly 20 µM; stimulated with dexamethasone, 1 µM; hits give low values;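 active means plate z-score of nuclear minus cytoplasmic receptor signal below a set negative limit, without overly bright fluorescence or cell loss, cut at about -3.5 in these data, passing the limit was not always enough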;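 further: z-score of nuclear minus cytoplasmic ring GR-EGFP intensity difference per well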
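Schedule: 48 h induction, then 1 h compound, then 30 min agonist, 37 °C. Buffer or medium: tetracycline-free induction medium containing charcoal-stripped FBS. Reagent: 1.0 µM final dexamethasone stimulus. Evaluation: nuclear versus cytoplasmic GR-EGFP signal, averaged per well. Signal: high-content fluorescence imaging after fixation.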
Starred values were filed as active, the others as inactive; i = inactive; nt = no result given; + = active, no number.

SMILES	MT stabilizer	bCat nuc transl	CHOP inhibitor	Lmaj promast	Autophagy HCS	Dynein cargo inh
C=C(C)c1cccc(C(C)(C)NC(=O)N(Cc2ccccc2)Cc2ccco2)c1	3	nt	83*	19	i	0.15
CCc1ccc(OCCCOc2ccc(C=O)cc2)cc1	2	nt	73*	-1	i	-0.51
Cn1c(C(=O)OC(C(=O)NC2CCCCC2)c2cccnc2)cc2sccc21 (stereo not given)	4	-8	-25	97*	i	0.71
CCN(CC)S(=O)(=O)c1ccc(/C=C/C(=O)Nc2ccc(F)cc2F)cc1	4	1	10	56*	i	-0.56
N#C/C(=C/c1cccn1-c1cccc(C(=O)O)c1)c1ccc(F)cc1	3	0	13	-6	i	-0.38
CC(C)(C)NC(=O)CSc1nc2ccc(NC(=O)CSc3nnc(N)s3)cc2s1	4	-2	70*	71*	i	0.24
CCCn1nc(C(=O)NCCc2ccc(S(N)(=O)=O)cc2)c2ccccc2c1=O	2	-5	15	4	i	-0.31
Cc1c(C(=O)C(=O)N2c3ccccc3CC2C)c2ccccc2n1C (stereo not given)	17*	6	12	1	i	-0.25
Cc1ccc(NC(=O)CCNS(=O)(=O)c2cc(Br)cnc2N)cc1Cl	3	-4	67	35	i	-0.68
COc1ccc(/C=N/Nc2cc(N3CCCC3)nc(N3CCCC3)n2)cc1	2	0	31	95*	+	-0.7
Cc1cc(C)c2nc(SCC(=O)NCCN3C(=O)CSC3=O)cc(C)c2c1	6	-2	36	0	i	1.2
CCN(CC)S(=O)(=O)c1ccc(OC)c(NC(=S)Nc2cccc(C)c2)c1	2	0	31	98*	i	-1.1
CCOCCCn1c(=S)[nH]c2cc(C(=O)NCCCN(CC)CC)ccc2c1=O	2	0	2	-11	i	-0.61
CN(Cc1ccccc1)C(=O)CCC(=O)N(C)Cc1ccccc1	2	-5	23	-5	i	-0.44
Cc1ccc(NS(=O)(=O)c2cc(C(=O)O)ccc2Cl)cc1	5	1	3	2	i	3.5
C=CCNc1ncnc2c1[nH]c1ccc(Cl)cc12	4	7	10	100*	i	-0.31
COc1ccc(CC2(CO)CCN(Cc3cccn3-c3ccccn3)CC2)cc1	3	2	-3	-1	i	-0.041
O=C(Nc1cccnc1)C1=NN(C2CCS(=O)(=O)C2)C(=O)CC1 (stereo not given)	2	-5	1	6	i	0.23
COc1cccc(CN2CCNC(=O)C2CC(=O)N(Cc2cnn(C)c2)C(C)C)c1 (stereo not given)	2	0	-2	-8	i	-0.33
Cc1noc(C)c1COC(=O)c1cc(C)n(-c2ccccc2)c1C	3	-1	34	79*	i	-1.2
CCn1cc(C(=O)NCCCN2CCCC2)c(=O)c2cc(S(=O)(=O)N3CCc4ccccc4C3)ccc21	3	-2	22	46	i	0.19
COc1cccc(C(=O)N2C(C(=O)O)CSC2c2ccccc2Cl)c1 (stereo not given)	4	-1	-12	-3	i	0.38
Nc1[nH]n2c(=O)cc(-c3ccccc3)nc2c1N=Nc1ccc2c(c1)OCO2	1	1	-32	3	i	2.1
Cc1ccc(CC(=O)Nc2ccccc2-c2ccccc2)cc1C	3	nt	89*	70*	i	4.2
COc1ccc(-c2nnc(SCc3c(C)noc3C)n2N)cc1OC	2	-4	-10	-2	i	-0.53
SMILES	MT stabilizer	bCat nuc transl	CHOP inhibitor	Lmaj promast	Autophagy HCS	Dynein cargo inh
COc1ccc(/C=C2\COc3ccccc3C2=O)cc1OC	3	-1	-12	100*	i	-3.4
CCCOc1ccc(C(C)=O)cc1CC(C(=O)OCC)C(=O)OCC	2	1	44	35	i	-0.49
Cc1ccc(C)c(/C=C(\C(=O)O)c2ccc(S(=O)(=O)N3CCCCC3)s2)c1	5	1	9	7	i	-0.37
COc1ccc(-n2c(-c3ccc(Cl)cc3)c[n+]3c2CCCCC3)cc1	nt	0	24	nt	nt	-0.28
CC1(C(=O)O)CCC(C(=O)N2CCCCC2)C1(C)C (stereo not given)	2	1	-11	1	i	-0.53
CCOC(=O)Cn1c(=N)n(CCOc2ccc(OC)cc2)c2ccccc21	2	0	12	-1	i	-0.59
N#C/C(=C\C1=C(N2CCOCC2)C(=C/c2cccc([N+](=O)[O-])c2)/CC1)C(=O)Nc1ccccc1F	i	3	4	-6	+	-0.91
Cc1ccccc1NC(=O)CSc1nnc(-c2ccco2)c(-c2ccco2)n1	3	1	-18	93*	i	-0.38
CCC(CC)c1nnc(NC(=O)C2CC(=O)N(c3ccc4c(c3)OCCO4)C2)s1 (stereo not given)	2	4	20	-5	i	0.042
CCC(C)Oc1cccc(C(=O)Nc2ccccc2N2CCOCC2)c1 (stereo not given)	2	nt	75*	-2	i	-0.41
COc1ccc(-c2nc(-c3ccc(Br)o3)no2)cc1	8	nt	76*	-7	i	-0.34
O=C(Cc1ccc(Cl)c(Cl)c1)Nc1cccc(S(=O)(=O)N2CCOCC2)c1	2	-1	7	55*	i	-0.26
Cc1ccc(CN2CCN(/N=C/c3ccc(Cl)c([N+](=O)[O-])c3)CC2)cc1	4	3	6	95*	i	1.5
CC(C)c1ccc(C2C(C#N)=C(N)N3C(=C2C#N)Sc2ccccc23)cc1 (stereo not given)	4	0	42	9	+	-1
CCn1cc(CN2CCCC(CO)(Cc3cccc(Cl)c3)C2)cn1 (stereo not given)	3	1	17	92*	i	0.11
COc1ccc(N=C2SC(CC(=O)Nc3ccccc3OC)C(=O)N2Cc2ccco2)cc1 (stereo not given)	3	6	29	99*	i	0.57
COc1ccccc1NC(=O)C1=C(C)Nc2ncnn2C1c1ccccc1C (stereo not given)	2	1	-3	9	i	1.6
Cc1sc2nc(CSc3nc4ccccc4s3)[nH]c(=O)c2c1C	2	-1	77*	8	i	0.66
CC1(C)Cc2c(ccc3ccccc23)C2=C(C(=O)N3CCCC3)C(=O)C(=O)N21	1	2	24	-3	i	-1.3
COc1ccccc1OCCOCCOc1ccc(C)cc1Br	5	0	32	33	i	0.61
O=C(CN1C(=O)C2C3C=CC(C3)C2C1=O)NCc1ccc2c(c1)OCO2 (stereo not given)	2	-1	-15	2	i	-0.19
CCOc1ccc2oc(C(=O)NC3CC(C)(C)NC(C)(C)C3)c(C)c2c1	5	-1	-16	82*	i	1.8
